{
  "source": "ChEMBL document CHEMBL1127509",
  "about": "“Antitumor agents. 152. In vitro inhibitory activity of etoposide derivative NPF against human tumor cell lines and a study of its conformation by X-ray crystallography, molecular modeling, and NMR spectroscopy” (1994)",
  "key": {"[1]": {"tested_on": "Tumor Cell line", "test": "Tested for in vitro inhibitory activity against drug concentration causing 50% cell death inhibition in 56 human tumor cell lines derived from colon cancer in test 4; log10 LC50", "type": "functional", "settings": "read-out: Log LC50 (the source's name) (converted)", "method_in_brief": "(§1)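 NCI 56-line human tumour panel screen. Cells were seeded in 96-well plates on day 0, mostly at 20 000 cells/well, and preincubated 24 h without drug. Drug was then added at five 10-fold dilutions for a further 48 h. Cells were fixed in situ and stained with SRB, and bound dye was read spectrophotometrically. GI50, TGI (0% growth) and LC50 (−50% growth) were taken versus control. Values are mean-graph midpoints (log10) per test.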"}, "[2]": {"tested_on": "Tumor Cell line", "test": "Tested for in vitro inhibitory activity against drug concentration causing 50% cell death inhibition in 56 human tumor cell lines derived from leukemia in test 1; log10 LC50", "type": "functional", "settings": "read-out: Log LC50 (the source's name) (converted)", "method_in_brief": "as §1"}, "[3]": {"tested_on": "Tumor Cell line", "test": "Tested for in vitro inhibitory activity against drug concentration causing 50% cell death inhibition in 56 human tumor cell lines derived from leukemia in test 9; log10 LC50", "type": "functional", "settings": "read-out: Log LC50 (the source's name) (converted)", "method_in_brief": "as §1"}, "[4]": {"tested_on": "Tumor Cell line", "test": "Tested for in vitro inhibitory activity against drug concentration causing 50% cell death inhibition in 56 human tumor cell lines derived from small cell lung cancer in test 3; log10 LC50", "type": "functional", "settings": "read-out: Log LC50 (the source's name) (converted)", "method_in_brief": "as §1"}, "[5]": {"tested_on": "Tumor Cell line", "test": "Tested for in vitro inhibitory activity against drug concentration causing 50% cell death inhibition in 56 human tumor cell lines derived from CNS cancer in test 5; log10 LC50", "type": "functional", "settings": "read-out: Log LC50 (the source's name) (converted)", "method_in_brief": "as §1"}, "[6]": {"tested_on": "Tumor Cell line", "test": "Tested for in vitro inhibitory activity against drug concentration causing 50% cell death inhibition in 56 human tumor cell lines derived from Non small cell lung cancer in test 2; log10 LC50", "type": "functional", "settings": "read-out: Log LC50 (the source's name) (converted)", "method_in_brief": "as §1"}, "[7]": {"tested_on": "Tumor Cell line", "test": "Tested for in vitro inhibitory activity against drug concentration causing 50% cell death inhibition in 56 human tumor cell lines derived from Ovarian cancer in test 7; log10 LC50", "type": "functional", "settings": "read-out: Log LC50 (the source's name) (converted)", "method_in_brief": "as §1"}, "[8]": {"tested_on": "Tumor Cell line", "test": "Tested for in vitro inhibitory activity against drug concentration causing 50% cell death inhibition in 56 human tumor cell lines derived from Renal cancer in test 8; log10 LC50", "type": "functional", "settings": "read-out: Log LC50 (the source's name) (converted)", "method_in_brief": "as §1"}, "[9]": {"tested_on": "Tumor Cell line", "test": "Tested for in vitro inhibitory activity against drug concentration causing 50% cell growth inhibition in 56 human tumor cell lines derived from Ovarian cancer in test 7; log10 GI50", "type": "functional", "method_in_brief": "as §1"}, "[10]": {"tested_on": "Tumor Cell line", "test": "Tested for in vitro inhibitory activity against drug concentration causing 50% cell growth inhibition in 56 human tumor cell lines derived from colon cancer in test 4; log10 GI50", "type": "functional", "method_in_brief": "as §1"}, "[11]": {"tested_on": "Tumor Cell line", "test": "Tested for in vitro inhibitory activity against drug concentration causing 50% cell growth inhibition in 56 human tumor cell lines derived from leukemia in test 1; log10 GI50", "type": "functional", "method_in_brief": "as §1"}, "[12]": {"tested_on": "Tumor Cell line", "test": "Tested for in vitro inhibitory activity against drug concentration causing 50% cell growth inhibition in 56 human tumor cell lines derived from renal cancer in test 8; log10 GI50", "type": "functional", "method_in_brief": "as §1"}, "[13]": {"tested_on": "Tumor Cell line", "test": "Tested for in vitro inhibitory activity against drug concentration causing 50% cell death inhibition in 56 human tumor cell lines derived from Melanoma in test 6; log10 LC50", "type": "functional", "settings": "read-out: Log LC50 (the source's name) (converted)", "method_in_brief": "as §1"}, "[14]": {"tested_on": "Tumor Cell line", "test": "Tested for in vitro inhibitory activity against drug concentration causing total cell growth inhibition in 56 human tumor cell lines derived from CNS cancer in test 5; log10 TGI50", "type": "functional", "settings": "read-out: Log TGI (converted)", "method_in_brief": "as §1"}, "[15]": {"tested_on": "Tumor Cell line", "test": "Tested for in vitro inhibitory activity against drug concentration causing total cell growth inhibition in 56 human tumor cell lines derived from Melanoma in test 6; log10 TGI50", "type": "functional", "settings": "read-out: Log TGI (converted)", "method_in_brief": "as §1"}, "[16]": {"tested_on": "Tumor Cell line", "test": "Tested for in vitro inhibitory activity against drug concentration causing total cell growth inhibition in 56 human tumor cell lines derived from Non small cell lung cancer in test 2; log10 TGI50", "type": "functional", "settings": "read-out: Log TGI (converted)", "method_in_brief": "as §1"}, "[17]": {"tested_on": "Tumor Cell line", "test": "Tested for in vitro inhibitory activity against drug concentration causing total cell growth inhibition in 56 human tumor cell lines derived from Renal cancer in test 8; log10 TGI50", "type": "functional", "settings": "read-out: Log TGI (converted)", "method_in_brief": "as §1"}, "[18]": {"tested_on": "Tumor Cell line", "test": "Tested for in vitro inhibitory activity against drug concentration causing total cell growth inhibition in 56 human tumor cell lines derived from leukemia in test 1; log10 TGI50", "type": "functional", "settings": "read-out: Log TGI (converted)", "method_in_brief": "as §1"}, "[19]": {"tested_on": "Tumor Cell line", "test": "Tested for in vitro inhibitory activity against drug concentration causing total cell growth inhibition in 56 human tumor cell lines derived from ovarian cancer in test 7; log10 TGI50", "type": "functional", "settings": "read-out: Log TGI (converted)", "method_in_brief": "as §1"}, "[20]": {"tested_on": "Tumor Cell line", "test": "Tested for in vitro inhibitory activity against drug concentration causing total cell growth inhibition in 56 human tumor cell lines derived from small-cell-lung cancer in test 3; log10 TGI50", "type": "functional", "settings": "read-out: Log TGI (converted)", "method_in_brief": "as §1"}, "[21]": {"tested_on": "Tumor Cell line", "test": "Tested for in vitro inhibitory activity against drug concentration causing 50% cell growth inhibition in 56 human tumor cell lines derived from CNS cancer in test 5; log10 GI50", "type": "functional", "method_in_brief": "as §1"}, "[22]": {"tested_on": "Tumor Cell line", "test": "Tested for in vitro inhibitory activity against drug concentration causing 50% cell growth inhibition in 56 human tumor cell lines derived from Melanoma in test 6; log10 GI50", "type": "functional", "method_in_brief": "as §1"}, "[23]": {"organism": "Homo sapiens", "test": "Tested for in vitro inhibitory activity against drug concentration causing 50% cell growth inhibition in 56 human tumor cell lines derived from Non-small-cell lung cancer in test 2; log10 GI50", "type": "functional", "method_in_brief": "as §1"}, "[24]": {"tested_on": "Tumor Cell line", "test": "Tested for in vitro inhibitory activity against drug concentration causing total cell growth inhibition in 56 human tumor cell lines derived from leukemia in test 9; log10 TGI50", "type": "functional", "settings": "read-out: Log TGI (converted)", "method_in_brief": "as §1"}, "[25]": {"tested_on": "Tumor Cell line", "test": "Tested for in vitro inhibitory activity against drug concentration causing 50% cell growth inhibition in 56 human tumor cell lines derived from small-cell-lung cancer in test 3; log10 GI50", "type": "functional", "method_in_brief": "as §1"}, "[26]": {"tested_on": "Tumor Cell line", "test": "Tested for in vitro inhibitory activity against drug concentration causing 50% cell growth inhibition in 56 human tumor cell lines derived from leukemia in test 9; log10 GI50", "type": "functional", "method_in_brief": "as §1"}, "[27]": {"tested_on": "Tumor Cell line", "test": "Tested for in vitro inhibitory activity against drug concentration causing total cell growth inhibition in 56 human tumor cell lines derived from colon cancer in test 4", "type": "functional", "settings": "read-out: Log TGI (converted)", "method_in_brief": "as §1"}, "[28]": {"tested_on": "Tumor Cell line", "test": "Tested for in vitro inhibitory activity against drug concentration causing 50% cell growth inhibition in 56 human tumor cell lines derived from leukemia; log10 GI50", "type": "functional", "method_in_brief": "(§2)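 NCI screen: cells plated on day 0 (mostly 20 000 cells/well) and preincubated drug-free for 24 h. Drug then added at five 10-fold dilutions for 48 h. Cells were fixed in situ, stained with sulforhodamine B, and the solubilized bound dye read spectrophotometrically. GI50, the concentration giving 50% growth inhibition versus control, was taken from dose-response curves.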"}, "[29]": {"tested_on": "P388", "test": "Tested for in vitro inhibitory activity against drug concentration causing 50% cell growth inhibition in P388/ADR cell lines; log10 GI50", "type": "functional, Homo sapiens", "settings": "Mus musculus", "method_in_brief": "as §2"}},
  "data": [
    {"smiles": "COc1cc([C@@H]2c3cc4c(cc3[C@@H](Nc3ccc(F)cc3)[C@H]3COC(=O)[C@H]23)OCO4)cc(OC)c1O", "values": [
      {"measurement": "CC50", "setting": "[1]", "result": 1, "unit": "µM"},
      {"measurement": "CC50", "setting": "[2]", "result": 61.7, "unit": "µM"},
      {"measurement": "CC50", "setting": "[3]", "result": 61.7, "unit": "µM"},
      {"measurement": "CC50", "setting": "[4]", "result": 61.7, "unit": "µM"},
      {"measurement": "CC50", "setting": "[5]", "result": 63.1, "unit": "µM"},
      {"measurement": "CC50", "setting": "[6]", "result": 66.1, "unit": "µM"},
      {"measurement": "CC50", "setting": "[7]", "result": 79.4, "unit": "µM"},
      {"measurement": "CC50", "setting": "[8]", "result": 1, "unit": "µM"},
      {"measurement": "GI50", "setting": "[9]", "result": 0.871, "unit": "µM"},
      {"measurement": "GI50", "setting": "[10]", "result": 0.708, "unit": "µM"},
      {"measurement": "GI50", "setting": "[11]", "result": 1.1, "unit": "µM"},
      {"measurement": "GI50", "setting": "[12]", "result": 0.646, "unit": "µM"},
      {"measurement": "CC50", "setting": "[13]", "result": 1, "unit": "µM"},
      {"measurement": "TGI", "setting": "[14]", "result": 11, "unit": "µM"},
      {"measurement": "TGI", "setting": "[15]", "result": 0.977, "unit": "µM"},
      {"measurement": "TGI", "setting": "[16]", "result": 12.3, "unit": "µM"},
      {"measurement": "TGI", "setting": "[17]", "result": 0.977, "unit": "µM"},
      {"measurement": "TGI", "setting": "[18]", "result": 9.77, "unit": "µM"},
      {"measurement": "TGI", "setting": "[19]", "result": 12, "unit": "µM"},
      {"measurement": "TGI", "setting": "[20]", "result": 9.55, "unit": "µM"},
      {"measurement": "GI50", "setting": "[21]", "result": 1.35, "unit": "µM"},
      {"measurement": "GI50", "setting": "[22]", "result": 0.661, "unit": "µM"},
      {"measurement": "GI50", "setting": "[23]", "result": 0.813, "unit": "µM"},
      {"measurement": "TGI", "setting": "[24]", "result": 8.71, "unit": "µM"},
      {"measurement": "GI50", "setting": "[25]", "result": 1.41, "unit": "µM"},
      {"measurement": "GI50", "setting": "[26]", "result": 0.813, "unit": "µM"},
      {"measurement": "TGI", "setting": "[27]", "result": 1, "unit": "µM"}
    ]},
    {"smiles": "COc1cc([C@@H]2c3cc4c(cc3[C@@H](O[C@@H]3O[C@@H]5CO[C@@H](C)O[C@H]5[C@H](O)[C@H]3O)[C@H]3COC(=O)[C@H]23)OCO4)cc(OC)c1O", "note": "[ETOPOSIDE]", "values": [
      {"measurement": "GI50", "setting": "[28]", "result": 83.2, "unit": "µM"},
      {"measurement": "GI50", "setting": "[29]", "result": 63.1, "unit": "µM"}
    ]}
  ]
}
